TRPC6 act: mouse TRPC6 channel activation; 0.13% of 310,000 active; B-score at 10 µM; HEK293-TRPC6 membrane potential dye fluorescence; stronger effect = higher value; Q61143;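 active means B-score of the integrated fluorescence ratio above library mean plus 3 SD, and starting fluorescence ratio within library mean plus 5 SD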;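 further: higher score means more depolarization so channel activation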
TRPC6 inh: blocks the mouse TRPC6 cation channel; HEK293-TRPC6, membrane potential dye, ACh-evoked depolarization; stronger effect = lower value; B-score at 10 µM; 1.1% of 310,000 active; AID 2553;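 active means B-score under library mean minus 3 SD, initial fluorescence not abnormally high, positive integrated signal ratio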;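 further: B-score derived from integrated fluorescence ratio over the kinetic read; more negative B-score means stronger inhibition of depolarization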
TRPC4 act: activators of mouse TRPC4 channel; HEK293 TRPC4beta/mu-opioid, Fluo4 calcium fluorescence; stronger effect = higher value; 0.49% of 310,000 active; AID 2237; Q9QUQ5; B-score at 10 µM;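 active means B-score above 5 SD of library B-scores, and initial fluorescence ratio not above library mean plus 5 SD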;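 further: positive B-score marks a calcium rise read as TRPC4 activation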
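Assay system: HEK293 cells stably co-expressing mouse TRPC4beta and mu-opioid receptor / Timing: Fluo4 dye loading 45 min at room temperature, 110 s recording / Signal: Fluo4 calcium-sensitive dye fluorescence, kinetic, 1 Hz baseline / Read-out: integrated baseline-normalised fluorescence ratio, converted to per-well B score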
TRPC4 inh: inhibitors of mouse TRPC4 channel; Q9QUQ5; HEK293 TRPC4beta/mu-opioid, DAMGO-evoked Fluo4 calcium flux; stronger effect = lower value; B-score at 10 µM; 0.39% of 300,000 active; AID 2247;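 active means B-score over 3 SD under the library average, no early fluorescence shift, positive overall ratio signal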
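Assay system: TRPC4beta/mu-opioid receptor HEK293 cell line; compound dosing: single concentration per test compound; detection: Fluo4 Ca2+ flux fluorescence; evaluation: per-well B score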
TRPC4 PAM: allosteric potentiators of mouse TRPC4 channel; Q9QUQ5; HEK293 TRPC4beta/mu-opioid, DAMGO EC20, Fluo-4 Ca2+ flux; stronger effect = higher value; B-score at 10 µM; 0.42% of 310,000 active;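 active means B-score of calcium response area above 5 SD of library B-scores, with initial fluorescence ratio within 5 SD of library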;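 further: B-score of integrated fluorescence ratio over time as area under calcium response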
An asterisk follows results filed as active; i = inactive. Compounds with a hit are over-represented: about 2.3% of the library has one in this group of screens.

SMILES	TRPC6 act	TRPC6 inh	TRPC4 act	TRPC4 inh	TRPC4 PAM
O=C(O)c1ccc2c(c1)C1C=CCC1C(c1cc3c(cc1Br)OCO3)N2 (stereo not given)	i	i	i	-7*	i
Cc1ccc2nc3c(cc(C(=O)NC4CCCC4)c(=N)n3CCCn3ccnc3)c(=O)n2c1	i	-5.5*	i	i	i
CC1(C)NC(=O)N(CC(=O)N2CCCC(C(F)(F)F)C2)C1=O (stereo not given)	i	i	i	i	i
Cc1cc(Nc2ncc(Cl)cc2Cl)n(-c2ccccc2C)n1	i	i	i	-7*	i
Cc1ccccc1OCCCCc1c(C)n[nH]c1C	i	i	i	-6*	i
OC(CNC1CCCc2ccccc21)COc1c(Cl)cccc1Cl (stereo not given)	i	i	44*	-5*	i
CCOc1cc(/C=N/NC(=O)c2ccc(N(C)S(=O)(=O)c3ccccc3)cc2)ccc1OC	i	i	i	i	i
CC(C)CCC1=NN(C(=O)c2ccco2)C(O)(C(F)(F)F)C1 (stereo not given)	i	i	i	i	i
O=c1c2ccc(Cl)cc2nc(-c2ccc([N+](=O)[O-])cc2)n1O	i	i	63*	i	i
O=C(NCc1ccccc1)C1CCCN1S(=O)(=O)c1ccc(Cl)cc1 (stereo not given)	i	i	i	i	i
O=[N+]([O-])c1cc(Cl)ccc1N1CCN(c2ccccc2O)CC1	i	i	i	i	12*
CCC1(C(=O)c2ccccc2)C(c2ccc([N+](=O)[O-])cc2)C1(C(=O)OC)C(=O)OC (stereo not given)	i	i	i	-7*	i
COCCn1c(SCC(=O)N2CCc3ccccc3C2)nc2ccccc2c1=O	i	i	i	-5*	i
NNC(=O)c1sc2cc(C(F)(F)F)cnc2c1-c1cccnc1	i	i	i	i	i
CC(C)CCSc1nc2[nH]ncc2c(=O)[nH]1	i	i	i	i	i
COc1ccc(C(CNC(=O)C2CC(=O)N(Cc3ccc(C)cc3)C2)N(C)C)cc1 (stereo not given)	i	i	66*	i	i
O=C1CCCc2ccccc2N1Cc1ccccc1	i	i	i	i	i
O=C(N/N=C/c1cccc(Oc2ccc([N+](=O)[O-])cc2[N+](=O)[O-])c1)c1cncc(Br)c1	i	i	i	i	i
CCc1cc(Cl)c(OC)c(C(=O)NC[C@@H]2CCCN2CC)c1O	i	i	70*	i	i
O=C(Nc1nnc(-c2ccc(F)cc2)o1)c1cccc([N+](=O)[O-])c1	i	i	126*	-6*	i
O=[N+]([O-])c1cc(C(F)(F)F)cc([N+](=O)[O-])c1NCCN1CCNCC1	i	i	i	i	i
Cc1cc2oc(C(=O)N(Cc3cccs3)C3CCS(=O)(=O)C3)cc(=O)c2cc1Cl (stereo not given)	i	i	i	i	95*
Cc1ccc(NS(=O)(=O)c2cc([N+](=O)[O-])ccc2NNC(=S)Nc2cc(C)ccc2C)c(C)c1	i	i	i	i	16*
O=C(C1CCCN(Cc2ccc(F)cc2)C1)N1CCCCC1 (stereo not given)	i	i	i	i	i
Cn1c(=NC(=O)COc2ccccc2)sc2ccccc21	i	i	i	i	i
SMILES	TRPC6 act	TRPC6 inh	TRPC4 act	TRPC4 inh	TRPC4 PAM
CN(C)CCNc1c2c(nc3nnnn13)CCCC2	i	i	44*	i	i
CN1CCN(c2ccc(NC(=O)COc3ccccc3)cc2Cl)CC1	i	i	i	i	i
O=C(CC1C(=O)NCCN1Cc1ccc(-c2ccccc2)cc1)NCCc1ccccn1 (stereo not given)	i	i	130*	i	i
Cc1ccc(C(=O)N/C(=C/c2ccc(Cl)cc2)C(=O)N2CCOCC2)cc1	i	i	i	i	i
Cc1cccc(Oc2sc(C(=O)c3ccccc3)c(N)c2C#N)c1C	i	i	i	i	i
CC1(c2ccc([N+](=O)[O-])c(CS(=O)(=O)c3ccccc3)c2)OCCO1	i	i	i	i	i
OCCC1CN(Cc2ccccc2-c2ccco2)CCN1Cc1ccccc1 (stereo not given)	i	i	113*	i	i
Cc1ccc(SCc2cc(=O)[nH]c(/N=C(\N)Nc3ccc(C)c(C)c3)n2)cc1	i	i	i	i	i
Cc1ccc(-n2cc(CN3CCC(CO)(Cc4ccccc4)CC3)cn2)cc1	i	i	i	i	i
O=C(CN1C(=O)C2CC=CCC2C1=O)Nc1ccc(S(=O)(=O)NC2=NCCCCC2)cc1 (stereo not given)	i	i	i	i	i
CCOC(=O)C1(CCOC)CCN(C(C)CCc2ccc(OC)cc2)CC1 (stereo not given)	i	i	i	-7*	i
OCCCNCc1ccc(N(c2ccccc2)c2ccccc2)cc1	i	i	i	i	i
O=C(c1sc2ccccc2c1Cl)N(Cc1ccccc1)C1CCS(=O)(=O)C1 (stereo not given)	i	i	107*	i	i
COc1ccccc1C(=O)NNC(=S)NC(=O)c1cccs1	i	i	137*	i	i
CN(Cc1cccc(Cl)c1)C(=O)C1CCN(C(=O)Nc2ccccc2)CC1	i	i	i	i	i
CC(C)CN(CC(C)C)c1nc(N)c(C#N)c(CC#N)c1C#N	i	i	i	-6*	i
Nc1nc(N2CCN(C(=O)c3ccco3)CC2)nc2ccc(Br)cc12	i	i	i	i	i
CC[C@H](NC(=O)c1c(C)c(-c2ccccc2)nc2ccccc12)c1ccccc1	13*	i	i	i	i
CC(=O)c1cccc(NC(=O)C(C)N2CCc3ccccc3C2)c1 (stereo not given)	i	i	i	i	i
COc1ccc(C2CC(=O)c3cnc(N4CCc5ccccc54)nc3C2)cc1OC (stereo not given)	i	i	i	i	i
COc1cccc(OCC(=O)NC2CCCCC2)c1	i	i	i	i	31*
COP(=O)(CC(=O)c1ccccc1)CC(=O)c1ccccc1	i	i	i	i	i
CC(C)OCCCNS(=O)(=O)c1ccc2c(c1)oc(=O)n2C	i	i	i	i	i
COc1ccc(CCN=C(N)Nc2nc(C)cc(C)n2)cc1	i	i	i	-6*	i
CC(=O)Nc1ccc(S(=O)(=O)N(C)CC(=O)OCC(=O)N2CCCC2=O)cc1	i	i	i	i	i

Source: PubChem BioAssay
